These results are taken from ChEMBL document CHEMBL5335768, “Expanding the knowledge around antitubercular 5-(2-aminothiazol-4-yl)isoxazole-3-carboxamides: Hit-to-lead optimization and release of a novel antitubercular chemotype via scaffold derivatization” (Eur J Med Chem, 2023).

Molecules are shown by their SMILES. Converted amounts (≈) assume the structure as drawn. The source made the active and inactive calls. The calls are words filed in the database; no cut-off is given here. A value given as a limit tells only on which side of the number the result lay.

Data set [1] can be described thus: Cytotoxicity against human THP-1 cells assessed as reduction in cell viability measured after 72 hrs by MTT assay. It is filed as toxicity, cell-based. The gist of the method:
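THP-1 monocytes were differentiated to macrophages with PMA 100 ng/mL for 72 h. They were then exposed to compounds at 1, 10, 50 and 100 μM for 72 h, each tested twice. MTT at 1 mg/mL in RPMI with 5% FBS was added for 2 h at 37 °C; formazan was dissolved in DMSO and read at 570 nm. Viability is given as % of control; IC50 from non-linear regression.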
(In general: Tetrazolium dyes change colour on reduction, which living cells bring about.)

Data set [2] has as its system Mycobacterium tuberculosis. As to the kind of experiment: Antitubercular activity against Mycobacterium tuberculosis H37Rv assessed as inhibition of bacterial growth incubated for 7 days by REMA method. It is filed as functional.
In data set [3] the test system is Mycobacterium marinum. The following applies: ATCC BAA-535, time 3.0 weeks.
Setting [4] is: Mycobacterium tuberculosis, H37Rv, 168 h, time 7 day, read-out: MIC90.

Regarding `Cc1ccc(Nc2nc(-c3cc(C(=O)Nc4ccccn4)no3)co2)cc1`, the IC50 (as a rule, the concentration that inhibits the measured activity by half) at 72 h in data set [1] came out at 70.9 µg/mL (≈ 196 µM). Further, in data set [2] (setting [4]), the MIC90 (commonly an inhibitory concentration at the 90% level, which refers to growth in some studies and to a panel of isolates in others) is 2.5 µg/mL (≈ 6.92 µM).

In the case of `COc1ccc2sc(NC(=O)c3cc(C(=O)Nc4cccc(C)c4)no3)nc2c1`, the MIC90 result in data set [3] and in data set [2] (time 7.0 day) was “inactive” in each case.

As for `Cc1ccc(Nc2nc(-c3cc(C(=O)NCc4cccs4)no3)cs2)cc1`, the MIC90 in data set [2] (setting [4]) is over 20 µg/mL. Take `Cc1cccc(NC(=O)c2cc(C(=O)Nc3nc4ccc(C)cc4s3)on2)c1`: the MIC90 result in data set [3] and in data set [2] (time 7.0 day) was “inactive” in each case. Take `Cc1ccc(Nc2nc(-c3cc(C(=O)Nc4ccc(C)cc4C)no3)cs2)cc1`: the MIC90 in data set [2] (setting [4]) was over 20 µg/mL. As to `O=C(Nc1ccccc1)c1cc(-c2csc(Nc3cc(F)cc(F)c3)n2)on1`, the MIC90 in data set [2] (setting [4]) is over 20 µg/mL.

On to `CN[C@@H]1[C@H](O[C@H]2[C@H](O[C@H]3[C@H](O)[C@@H](O)[C@H](N=C(N)N)[C@@H](O)[C@@H]3N=C(N)N)O[C@@H](C)[C@]2(O)C=O)O[C@@H](CO)[C@H](O)[C@H]1O` [STREPTOMYCIN], for which the MIC90 in data set [2] (setting [4]) amounted to 0.25 µg/mL (≈ 0.43 µM). `Cc1ccc2nc(NC(=O)c3cc(C(=O)Nc4ccccc4)no3)sc2c1`: the MIC90 result in data set [3] and in data set [2] (time 7.0 day) was “inactive” each time.

For `Cc1ccc(Nc2nc(-c3cc(C(=O)Nc4ccccc4O)no3)cs2)cc1`, the IC50 at 72 h in data set [1] is 53.1 µg/mL (≈ 135 µM). In data set [2] (setting [4]), the MIC90 was determined as 0.5 µg/mL (≈ 1.27 µM). Take `Cc1ccc(Nc2nc(-c3cc(C(=O)Nc4cccc(C(F)(F)F)c4)no3)cs2)cc1`: in data set [2] (setting [4]), the MIC90 was over 20 µg/mL. Still for that read-out and setting: then `O=C(Nc1ccccc1)c1cc(-c2csc(Nc3cc(Cl)cc(Cl)c3)n2)on1`, with over 20 µg/mL. On the same count and under the same terms, in the case of `Cc1ccc(Nc2nc(-c3cc(C(=O)Nc4ccc(C)cc4Cl)no3)cs2)cc1` it was over 20 µg/mL; in that of `Cc1ccc(Nc2nc(-c3cc(C(=O)Nc4nccs4)no3)cs2)cc1`, over 40 µg/mL.

As for `Cc1ccc(Nc2nc(-c3cc(C(=O)N4CCCC4)no3)cs2)cc1`, in data set [1], the IC50 at 72 h is over 100 µg/mL. In addition, in data set [2] (setting [4]), the MIC90 was over 20 µg/mL. In the case of `NNC(=O)c1ccncc1` [ISONIAZID], in data set [2] (time 7 day), the MIC90 was determined as 0.025 µg/mL (≈ 0.182 µM). In the case of `Cc1ccc(Nc2nc(-c3cc(C(=O)Nc4cc(C)cc(C)c4)no3)cs2)cc1`, in data set [2] (setting [4]), the MIC90 is over 20 µg/mL. `Cc1ccc(Nc2nc(-c3cc(C(=O)Nc4ccccc4F)no3)cs2)cc1`: in data set [1], the IC50 at 72 h came out at 33.9 µg/mL (≈ 85.9 µM). Also, in data set [2] (setting [4]), the MIC90 came to 1 µg/mL (≈ 2.54 µM). In the case of `CCOc1cccc(NC(=O)c2cc(-c3csc(Nc4ccc(C)cc4)n3)on2)c1`, in data set [2] (setting [4]), the MIC90 is over 20 µg/mL. The same measure, in the same setting: in the case of `O=C(Nc1ccccn1)c1cc(-c2csc(Nc3cc(F)cc(F)c3)n2)on1` it was over 20 µg/mL; in that of `Cc1ccc(Nc2nc(-c3cc(C(=O)Nc4ccccn4)no3)cs2)c(O)c1`, over 20 µg/mL. Take `CCOC(=O)c1cc(-c2cccc(Nc3ccc(C)cc3)n2)on1`: in data set [1], the IC50 at 72 h is over 100 µg/mL. Also, the MIC90 in data set [2] (setting [4]) amounted to 1.25 µg/mL (≈ 3.87 µM). In the case of `Cc1ccc(Nc2nc(-c3cc(C(=O)Nc4ncccc4C)no3)cs2)cc1`, the MIC90 in data set [2] (setting [4]) is over 20 µg/mL. For the molecule `Cc1ccc(Nc2nc(-c3cc(C(=O)Nc4ccnnc4)no3)cs2)cc1`, the MIC90 in data set [2] (setting [4]) is over 20 µg/mL.

As to `Cc1ccc(Nc2nc(-c3cc(C(=O)Nc4ncc(C)s4)no3)cs2)cc1`, in data set [2] (setting [4]), the MIC90 is over 20 µg/mL. Still for that read-out and setting: in the case of `O=C(Nc1ccccc1)c1cc(-c2csc(Nc3ccc(CO)cc3)n2)on1` it was over 20 µg/mL; in that of `Cc1cc(C)cc(Nc2nc(-c3cc(C(=O)Nc4ccccn4)no3)cs2)c1`, over 20 µg/mL. For `Cc1ccc(NC(=O)c2cc(-c3csc(Nc4ccc(C)cc4)n3)on2)cc1`, the IC50 at 72 h in data set [1] came out at 47.5 µg/mL (≈ 122 µM). For the same molecule, the MIC90 in data set [2] (setting [4]) is 1 µg/mL (≈ 2.56 µM).

Consider `Cc1ccc(Nc2nc(-c3cc(C(=O)Nc4ccc(Cl)cc4)no3)cs2)cc1`, for which, in data set [2] (setting [4]), the MIC90 is over 40 µg/mL. Same read-out and setting: then `Cc1ccc(Nc2nc(-c3cc(C(=O)Nc4cccnc4)no3)cs2)cc1`, with 10 µg/mL (≈ 26.5 µM).

As for `Cc1ccc(Nc2nc(-c3cc(C(=O)Nc4ccccc4)no3)cs2)cc1O`, the IC50 at 72 h in data set [1] was over 100 µg/mL. The MIC90 in data set [2] (setting [4]) was 2.5 µg/mL (≈ 6.37 µM). With `O=C(Nc1ccccn1)c1cc(-c2csc(Nc3ccc(CO)cc3)n2)on1`, the MIC90 in data set [2] (setting [4]) is over 20 µg/mL. On the same count and under the same terms, in the case of `O=C(Nc1ccccn1)c1cc(-c2csc(Nc3cc(Cl)cc(Cl)c3)n2)on1` it was over 20 µg/mL.
